This is one part of a sample in which hits are shown more often than they occur.
L major viab: Leishmania major promastigote growth inhibition, primary screen | inhibition, % at 10 µM | 9% of 200,000 active | Leishmania major promastigotes, resazurin fluorescence viability; in the data active means inhibition above about 50%;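 further: promastigotes grown with compound for 44 hours at 28 °C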
Dynein cargo inh: inhibitors of GR-EGFP nuclear translocation, primary screen, dynein cargo transport inhibitor project, imaging, high-content, 3617.4 mouse cells | test concentration mostly 20 µM; stimulated with dexamethasone, 1 µM; active compounds read low | z-score, hits read low | 0.47% of 220,000 active | AID 1381, 2008;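 active means plate z-score of nuclear minus cytoplasmic receptor signal below a set negative limit, without overly bright fluorescence or cell loss, cut at about -3.5 in these data, passing the limit was not always enough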;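 further: z-score of nuclear minus cytoplasmic ring GR-EGFP intensity difference per well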
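Schedule: 48 h induction, then 1 h compound, then 30 min agonist, 37 °C. Buffer or medium: tetracycline-free induction medium containing charcoal-stripped FBS. Reagent: 1.0 µM final dexamethasone stimulus. Evaluation: nuclear versus cytoplasmic GR-EGFP signal, averaged per well. Signal: high-content fluorescence imaging after fixation.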
CHOP inh: inhibitors of CHOP promoter induction, primary screen, cell-based, unfolded protein response, luciferase reporter; CHO-K1 CHOP-promoter luciferase, tunicamycin-induced, 15-18 h; inhibition, % at 10 µM; 3.8% of 220,000 active; AID 2732, 2010;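 active means compounds that reduced the stress-induced luciferase reporter signal by more than about 70% of percent inhibition, limit read from the data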
T cruzi inh: inhibitors of intracellular T. cruzi growth, primary screen, luminescence, NIH3T3 host cells; T. cruzi beta-gal in NIH3T3, 90 h; inhibition, % (concentration not given with the values); 1.4% of 300,000 active;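 active means mean inhibition across valid replicates above about 55%, limit read from the data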;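 further: signal also drops with host cell toxicity which is not excluded here; higher percent means less beta-gal luminescence so fewer parasites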
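compound dosing = single 50 nL compound addition per well in DMSO | material = NIH/3T3 host cells with β-galactosidase reporter T. cruzi | input = 5,000 host fibroblasts per well | timing = ≥90 h infection period, 3 h prior cell attachment | read-out basis = percent inhibition of parasite-derived β-gal signal | detection = GalScreen β-gal luminescence, detergent lysis, 60 min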
XBP1 UPR activ: activators of adaptive XBP1 UPR arm, primary screen, cell-based, CHO-XBP1 luciferase reporter, luminescence, uHTS; 0.33% of 330,000 active; AID 463104, 2010; IRE1-XBP1 UPR activation; percent of tunicamycin response, DMSO as zero; activation, % at 20 µM;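 active means versus positive control, 20 µM dose yields 30% or more activation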
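Material: CHO cell line with stable XBP1 luciferase reporter; buffer or medium: F12 medium containing 10% fetal bovine serum; compound: single point, 20 µM final compound, 1% DMSO; incubation: 6 h treatment, 37 °C; measured by: glow luminescence from Steady-Glo reagent; evaluation: activation, % of tunicamycin; control set: tunicamycin high, DMSO low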
CHOP UPR activ: activators of apoptotic CHOP UPR arm, primary screen, cell-based, CHO-CHOP luciferase reporter, luminescence, uHTS; UPR activation; percent of tunicamycin response over DMSO baseline; 0.34% of 330,000 active; activation, % at 10 µM;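 active means at 10 µM dose, activation of 40% or more, normalized to positive control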
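Dosing – one dose, 10 µM in 0.5% DMSO · System – CHO-CHOP cells, stable luciferase reporter of PERK-eIF2a-CHOP signalling · Input – 500 cells/well · Control set – tunicamycin 10 µg/mL final as positive, DMSO-only wells as negative · Timing – 6 h compound treatment, 37 °C · Measure – % activation vs tunicamycin · Technique – luminescence read with Steady-Glo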
Hits are given with their value.

What do the screens show for `COCCN(C(=O)C1CCCC1)c1c(N)n(Cc2ccccc2)c(=O)[nH]c1=O`?
L major viab: inactive; Dynein cargo inh: inactive; CHOP inh: inactive; T cruzi inh: inactive; XBP1 UPR activ: inactive; CHOP UPR activ: inactive

What do the screens show for `c1ccc(-c2nnc(OCCN3CCOCC3)c3ccccc23)cc1`?
L major viab: 83.2; Dynein cargo inh: inactive; CHOP inh: inactive; T cruzi inh: inactive; XBP1 UPR activ: inactive; CHOP UPR activ: inactive

Results for COc1ccc(CCn2c(=N)c(C(=O)N3CCN(C)CC3)cc3c(=O)n4ccccc4nc32)cc1 ?
L major viab: 87.8; Dynein cargo inh: inactive; CHOP inh: inactive; T cruzi inh: inactive; XBP1 UPR activ: inactive; CHOP UPR activ: inactive

What do the screens show for `CCOc1cc(CNCc2cccs2)ccc1OCC(=O)NC(C)(C)C`?
L major viab: inactive; Dynein cargo inh: inactive; CHOP inh: inactive; T cruzi inh: inactive; XBP1 UPR activ: inactive; CHOP UPR activ: inactive

What do the screens show for `CS(=O)(=O)N1CCN(c2ccc(NC(=O)c3ccc([N+](=O)[O-])o3)cc2)CC1`?
L major viab: 94.7; Dynein cargo inh: inactive; CHOP inh: inactive; T cruzi inh: inactive

Results for Cc1ccc(S(=O)(=O)N(C)CC(=O)O/N=C(\N)c2cccc(Br)c2)cc1 ?
T cruzi inh: inactive; XBP1 UPR activ: inactive; CHOP UPR activ: inactive

How did CCOC(=O)Cn1c(-c2cccnc2)nc(-c2ccccc2)c1-c1ccccc1 do in these assays?
T cruzi inh: inactive

What do the screens show for `CCOC(=O)c1c(-c2ccccc2)oc2ccc(O)c(CN3CCCC3)c12`?
L major viab: 99; Dynein cargo inh: inactive; CHOP inh: inactive; T cruzi inh: inactive; XBP1 UPR activ: inactive; CHOP UPR activ: inactive

How did Cc1ccc(S(=O)(=O)N2CCCC2CNC(=O)C(=O)NC2CCCC2)cc1 (configuration not stated) do in these assays?
T cruzi inh: inactive; XBP1 UPR activ: inactive; CHOP UPR activ: inactive

What do the screens show for `CCN(CC)CCNc1ncnc2c1[nH]c1ccc(OC)cc12`?
L major viab: inactive; Dynein cargo inh: inactive; CHOP inh: inactive; T cruzi inh: inactive; XBP1 UPR activ: inactive; CHOP UPR activ: inactive

How did CCCCCCCCCCCCC/C=C/C(O)C(N)CO (configuration not stated) do in these assays?
CHOP inh: inactive

Results for CCOC(=O)N1CCN(CCC(=O)c2ccc(Br)cc2)CC1 ?
T cruzi inh: inactive; XBP1 UPR activ: inactive; CHOP UPR activ: inactive

What do the screens show for `CN(C)CCC(=O)c1ccc(F)cc1`?
Dynein cargo inh: inactive; CHOP inh: inactive; T cruzi inh: inactive; XBP1 UPR activ: inactive; CHOP UPR activ: inactive

How did CN1CCN(/C=N/C2=C(C#N)C(c3ccccc3)C3=C(CC(C)(C)CC3=O)O2)CC1 (configuration not stated) do in these assays?
L major viab: 75.2; Dynein cargo inh: inactive; CHOP inh: inactive; T cruzi inh: inactive; XBP1 UPR activ: inactive; CHOP UPR activ: inactive

How did CCc1nnc(NC(=O)CSc2nc(-c3ccccc3)cc(-c3ccc(F)cc3)c2C#N)s1 do in these assays?
L major viab: inactive; Dynein cargo inh: inactive; CHOP inh: 83.6; T cruzi inh: inactive; XBP1 UPR activ: inactive; CHOP UPR activ: inactive

How did CCOC(=O)c1cc(-c2ccccc2)n(CC(=O)Nc2cc(OC)cc(OC)c2)c1C do in these assays?
L major viab: 96; Dynein cargo inh: inactive; CHOP inh: inactive; T cruzi inh: inactive; XBP1 UPR activ: inactive; CHOP UPR activ: inactive

Results for CCc1ccc(CSc2nccn2-c2ccccc2)cc1 ?
L major viab: inactive; Dynein cargo inh: inactive; CHOP inh: 72; T cruzi inh: inactive; XBP1 UPR activ: inactive; CHOP UPR activ: inactive

Results for COc1ccc(-c2csc(NC(=O)C3CSC4(C)CCC(=O)N34)n2)c(OC)c1 (configuration not stated) ?
T cruzi inh: inactive; XBP1 UPR activ: inactive; CHOP UPR activ: inactive

Results for COc1ccc(C)cc1NC(=O)C1CCCCN1S(=O)(=O)c1ccccc1 (configuration not stated) ?
XBP1 UPR activ: inactive; CHOP UPR activ: inactive

Screens as filed in PubChem BioAssay.
